GASC1 inh: blocks human GASC-1 (KDM4C) demethylase activity | GST-KDM4C 2-372, H3K9me3 peptide, LANCE TR-FRET | inhibition, % at 12.5 µM | 96,000 tested, 0.15% active | AID 720574;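 active = mean replicate inhibition above about 25%, with at least 55% of replicates also reaching it, limit read from the data, passing the limit was not always enough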
Target sequence (Q9H3R0 2-372 limits assumed): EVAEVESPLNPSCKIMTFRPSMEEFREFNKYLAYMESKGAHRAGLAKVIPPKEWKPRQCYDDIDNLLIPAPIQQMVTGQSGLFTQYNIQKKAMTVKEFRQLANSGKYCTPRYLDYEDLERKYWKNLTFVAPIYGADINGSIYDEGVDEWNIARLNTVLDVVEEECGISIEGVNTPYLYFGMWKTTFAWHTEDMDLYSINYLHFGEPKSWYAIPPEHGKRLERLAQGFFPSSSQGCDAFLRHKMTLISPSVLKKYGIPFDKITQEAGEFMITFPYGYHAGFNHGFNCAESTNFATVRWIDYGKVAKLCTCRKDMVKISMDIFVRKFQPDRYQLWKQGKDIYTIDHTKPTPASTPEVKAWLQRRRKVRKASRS
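Test system – GST-tagged GASC-1 (JMJD2C) catalytic fragment, aa 2-372 · Medium – HEPES buffer, pH 7.5, plus ascorbate · Reagent – H3K9me3 peptide with Fe(II)/2OG · Compound – one test concentration per compound · Timing – 30 min reaction, 60 min detection, RT · Technique – TR-FRET with Eu antibody and ULight streptavidin, EDTA stop · Read-out basis – inhibition from TR-FRET ratio decrease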
T cruzi growth-1: blocks T. cruzi growth in NIH3T3 culture | T. cruzi beta-gal in NIH3T3, GalScreen luminescence, 90 h | inhibition, % at 8.34 µM | 77,000 tested, 5.9% active | AID 624255;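 active = mean inhibition above about 93%, with at least 55% of replicates each passing it, limit read from the data, passing the limit was not always enough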
IDH1 mut inh: inhibitors of human IDH1 R132H | O75874 | inhibition, % at 10 µM | 70,000 tested, 0.18% active | IDH1 R132H reductase, diaphorase/resazurin fluorescence, 60 min | AID 624101; in the data active = inhibition above about 34%;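 note: 0% = DMSO and 100% = no enzyme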
T cruzi growth-2: blocks T. cruzi growth in NIH3T3 host cells. shares compounds with T cruzi growth-1. T. cruzi beta-gal in NIH3T3, GalScreen luminescence, 90 h. inhibition, % at 8.35 µM. 5,600 tested, 72% active. AID 651739;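 active = mean replicate inhibition above about 95% and at least 55% of replicates individually reaching it, limit read from the data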
T cruzi growth-3: Trypanosoma cruzi proliferation inhibition. T. cruzi beta-gal in NIH3T3, GalScreen luminescence, 90 h. inhibition, % at 2.09 µM. 5,600 tested, 21% active. shares compounds with T cruzi growth-1;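 active = mean inhibition above about 95%, with at least 55% of replicates also reaching it, limit read from the data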;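 note: plate controls were neutral control median for no effect and positive control median for full effect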
3T3 cytotox: cytotoxicity in mouse NIH/3T3 fibroblasts | NIH/3T3 viability, CellTiter-Glo ATP luminescence, 90 h | cytotoxicity (signal decrease), % at 8.35 µM | shares compounds with T cruzi growth-1 | 5,600 tested, 14% active;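 active = mean signal decrease across replicates above about 35% based on untreated-well scatter, with enough replicates individually passing, limit read from the data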;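 note: 0% = median of neutral control wells and 100% = median of positive control wells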
NIH3T3 tox 2: NIH/3T3 (mouse) viability loss | shares compounds with T cruzi growth-1 | NIH/3T3 viability, CellTiter-Glo ATP luminescence, 90 h | inhibition, % at 24.9 µM | 5,600 tested, 56% active | AID 651744;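 active = mean loss of cell viability signal at or above a set limit, and enough replicates individually reaching it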;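 note: 0% = median of neutral control wells and 100% = median of positive control wells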
* = called active by the depositor; ? = inconclusive; nt = no result given; ! = not confirmed by another sample. Many of the other results were omitted from the sample, so hits are more common in it than they were.

SMILES	GASC1 inh	T cruzi growth-1	IDH1 mut inh	T cruzi growth-2	T cruzi growth-3	3T3 cytotox	NIH3T3 tox 2
COc1cccc(S(=O)(=O)N[C@H]2C=C[C@@H](CC(=O)NCc3ccc(Cl)cc3)O[C@@H]2CO)c1	2.9	13.6	0.5	nt	nt	nt	nt
C[C@@H]1CN([C@H](C)CO)S(=O)(=O)c2ccc(C#CCC3CCCC3)cc2O[C@@H]1CN(C)C(=O)c1ccccn1	0.2	109.9*	-1.5	100.3*	29.3	51.2*	103.9*
Cc1noc(C)c1S(=O)(=O)Nc1cccc2c1O[C@H](CN(C)C(=O)Nc1cccc3ccccc13)[C@H](C)CN([C@@H](C)CO)C2=O	1.3	9.4	2.8	nt	nt	nt	nt
C[C@@H]1CCCCO[C@H](CN(C)S(=O)(=O)c2ccc(Cl)cc2)[C@H](C)CN([C@H](C)CO)C(=O)c2cc(NS(=O)(=O)c3ccc(Cl)cc3)ccc2O1	0.7	107.8*	2.3	101.1*	116.2*	9.8	-14.6
C[C@H]1CCCCO[C@@H](CN(C)Cc2ccncc2)[C@@H](C)CN([C@@H](C)CO)C(=O)c2cc(NC(=O)Nc3ccc(C(F)(F)F)cc3)ccc2O1	0.0	101.0*	10.7	97.4*	114.5*	-5.9	70.4*
COc1ccc(OC)c(S(=O)(=O)N2CCC(C(=O)Nc3ccc(Cl)cc3)CC2)c1	nt	nt	-0.1	nt	nt	nt	nt
C[C@H]1CN([C@@H](C)CO)S(=O)(=O)c2ccc(C3=CCCCC3)cc2O[C@H]1CN(C)C(=O)c1ccccc1	4.5	65.1	nt	nt	nt	nt	nt
O=C(C[C@H]1CC[C@H]2[C@@H](COC[C@@H](O)CN2C(=O)c2ccncc2)O1)NCc1ccc(-c2ccccc2)cc1	-0.4	-11.0	nt	nt	nt	nt	nt
CC(C)CC#Cc1cnc2c(c1)C(=O)N([C@@H](C)CO)C[C@H](C)[C@@H](CN(C)S(=O)(=O)c1ccccc1)O2	-2.7	?	-3.6	101.9*	72.1	12.8	?
CO[C@H]1CN(C)C(=O)c2cc(NC(=O)Nc3ccc(F)cc3)ccc2OC[C@@H](C)NC[C@@H]1C	0.5	-65.3	-0.1	nt	nt	nt	nt
C[C@H]1CN([C@@H](C)CO)C(=O)c2cc(NC(=O)Nc3ccccc3)ccc2O[C@H]1CN(C)Cc1ccc(-c2ccccc2)cc1	1.2	76.9	nt	nt	nt	nt	nt
CC(C)C#Cc1ccc2c(c1)O[C@@H](CN(C)Cc1ccccn1)[C@H](C)CN([C@@H](C)CO)S2(=O)=O	nt	?	nt	107.7*	50.5	55.4*	94.5*
COc1ccccc1NC(=O)N[C@@H]1CC[C@H](CCNS(=O)(=O)c2ccc(C)cc2)O[C@H]1CO	-1.0	nt	nt	nt	nt	nt	nt
CCCC#Cc1ccc2c(c1)O[C@@H](CN(C)CCC)[C@H](C)CN([C@@H](C)CO)S2(=O)=O	5.4	99.2*	-2.0	101.3*	62.5	39.3*	103.7*
COCC#Cc1ccc2c(c1)O[C@@H](CN(C)Cc1ccccn1)[C@H](C)CN([C@H](C)CO)S2(=O)=O	2.6	8.3	-0.2	nt	nt	nt	nt
CCN(CC)c1ccc(/C=N/NC(=O)c2ccccn2)c(O)c1	nt	nt	0.2	nt	nt	nt	nt
C[C@H](CO)N1C[C@H](C)[C@@H](CN(C)Cc2ccc3c(c2)OCO3)Oc2ccc(NC(=O)CCC(F)(F)F)cc2CC1=O	0.8	89.0	1.4	nt	nt	nt	nt
CO[C@H]1CN(C)C(=O)c2ccc(NC(C)=O)cc2OC[C@H](C)N(CC2CCCCC2)C[C@@H]1C	-0.2	nt	nt	nt	nt	nt	nt
CCOC(=O)c1c(NC(=O)CN2CCOCC2)sc(C(C)=O)c1C	nt	nt	-0.3	nt	nt	nt	nt
O=C(Nc1ccccc1F)N1CCCCN2[C@H](CO)[C@H](c3ccc(C#Cc4ccccc4)cc3)[C@H]2C1	-1.7	41.5	nt	nt	nt	nt	nt
C[C@@H]1CN([C@@H](C)CO)C(=O)c2cc(C#CCc3ccccc3)cnc2O[C@H]1CN(C)Cc1cccc(F)c1	2.5	96.6*	-1.3	110.6*	93.5	-7.4	104.5*
CS(=O)(=O)N(CC(=O)Nc1ccc(I)cc1)Cc1ccccc1	nt	nt	0.3	nt	nt	nt	nt
CC(C)C#Cc1ccc2c(c1)O[C@@H](CN(C)CC1CCCC1)[C@H](C)CN([C@@H](C)CO)S2(=O)=O	-0.8	91.9*	0.0	105.5*	52.6	40.7*	103.3*

Bioassay records from PubChem BioAssay.
